Compounds with a hit are over-represented: about 4.9% of the library has one in this group of screens.
CHT allo act: human CHT allosteric activation; 0.49% of 310,000 active; AID 488977; B-score at 10 µM; CHT-expressing cells, membrane potential dye, choline EC20; active compounds read high; LV-AA mutant CHT in HEK293 cells; Q9GZV3;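 active = initial fluorescence not abnormally high and integrated response B-score, plate-corrected, over 3 SD above library mean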
Target sequence (Q9GZV3 whole entry, looked up): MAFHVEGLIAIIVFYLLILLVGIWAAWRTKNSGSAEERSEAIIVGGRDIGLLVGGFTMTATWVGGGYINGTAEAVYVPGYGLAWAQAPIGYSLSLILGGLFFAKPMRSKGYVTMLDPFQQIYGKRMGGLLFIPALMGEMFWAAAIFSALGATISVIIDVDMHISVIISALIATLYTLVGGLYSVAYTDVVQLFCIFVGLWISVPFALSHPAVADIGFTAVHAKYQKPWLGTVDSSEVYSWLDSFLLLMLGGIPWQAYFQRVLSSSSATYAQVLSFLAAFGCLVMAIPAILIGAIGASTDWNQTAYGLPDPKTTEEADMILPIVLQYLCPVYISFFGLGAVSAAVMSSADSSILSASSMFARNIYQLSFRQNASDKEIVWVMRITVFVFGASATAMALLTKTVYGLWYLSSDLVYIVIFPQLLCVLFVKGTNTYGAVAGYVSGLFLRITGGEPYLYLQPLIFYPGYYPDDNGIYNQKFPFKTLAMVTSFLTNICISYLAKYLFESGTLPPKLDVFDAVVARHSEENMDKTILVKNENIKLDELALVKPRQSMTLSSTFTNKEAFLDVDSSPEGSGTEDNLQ
HSF-1 act: increases HSF-1 driven luciferase reporter signal; AID 504408; NIH3T3-HGL HSF-1 luciferase reporter, MG132, 8 h; 100% = twice DMSO control signal; activation, % at 9 µM; 1.7% of 300,000 active;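 active = mean replicate activation of at least 50% with a set share of replicates each reaching 50%; inconclusive = only one of those two conditions met; inactive = mean below 50% and too few replicates reaching it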;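 note: 0% = median of the neutral control wells and 100% = twice that signal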
HSF1 inhib: HSF1 inhibition; 0.77% of 300,000 active; activity change, negative = inhibition, % at 7.5 µM (by protocol); NIH3T3-HGL HSE-luciferase, MG132-induced, luminescence 8 h; active compounds read low;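 active = more than half of replicate wells show activity change below -50%, luminescence cut by over half; inconclusive = some wells, but at most half, below -50%; inactive = no replicate well below -50%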;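 note: luciferase reports HSF-1 transcriptional activity via heat shock element; 0% = median of DMSO wells and -100% = zero luminescence signal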
CHT inh: inhibits the human high affinity choline transporter | Q9GZV3 | CHT-expressing cells, membrane potential dye, choline response; active compounds read low | B-score at 10 µM | 0.86% of 310,000 active | AID 488975;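 active = B-score over 3 SD under the library average, and starting fluorescence ratio not unusually high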;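 note: choline stimulus applied at its EC90 after an EC20 pre-addition; B-score computed on integrated fluorescence ratio after choline addition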
Hep lipid drop: hepatic lipid droplet formation modulation. 0.4% of 240,000 active. inhibition, % at 6.5 µM. AML12 mouse hepatocytes, oleate lipid droplets, BODIPY imaging;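 active = lipid droplet intensity inhibited by at least 50%, with more than 500 cells counted; inconclusive = wells with under 300 cells, treated as cytotoxic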
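System: AML12 hepatocytes (mouse). Probe or stimulus: oleic acid at 100 µM to induce lipid droplet formation. Times: overnight treatment with compound plus oleate. Detection: Image-based BODIPY and DAPI two-channel analysis. Evaluation: percent inhibition of filter-corrected integrated lipid droplet intensity per well.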
PHOSPHO1 block: PHOSPHO1 (human) inhibition | 1.1% of 290,000 active | AID 1565 | inhibition, % at 13.3 µM | recombinant PHOSPHO1, absorbance phosphatase assay; in the data active = inhibition above about 60%
The depositor's hits bear a star; i = inactive; ? = inconclusive; . = no result shown.

SMILES	CHT allo act	HSF-1 act	HSF1 inhib	CHT inh	Hep lipid drop	PHOSPHO1 block
COc1cc(C2C(C(=O)c3cc4ccccc4o3)=C(O)C(=O)N2c2cc(C)on2)cc(OC)c1OC (configuration not stated)	i	57*	25	i	10	16
O=C(Nc1ccc2c(c1)OCO2)c1ccccc1	i	58*	21	i	-6	23
CC/C(=C\C(=O)c1cccnc1)Nc1ccc(C)c(C)c1	i	21	22	i	.	96*
O=[N+]([O-])c1cc(-c2ccc(C(=S)N3CCOCC3)o2)ccc1Cl	i	6	0	i	4	61*
COc1cc(/C=N/n2c(-c3ccccc3)n[nH]c2=S)ccc1O	i	-8	-5	i	-2	103*
COc1ccc(Nc2ncnc3c2cnn3Cc2ccc(C)cc2)cc1	i	0	-2	i	-23	0
COc1ccc(C(=O)Nc2nnc(-c3ccco3)s2)cc1	i	-12	4	i	-21	73*
O=C(NCc1ccncc1)C1CCN(S(=O)(=O)c2cccc(C(F)(F)F)c2)CC1	.	-62	-53*	.	-1	22
COc1ccc(N2CCN(C(=O)CSc3nnc4c(C)cc5cc(C)ccc5n34)CC2)cc1	i	14	8	i	.	6
CC1Cc2ccccc2N1C(=O)COC(=O)Cc1ccc(F)cc1 (configuration not stated)	i	-7	3	i	.	.
COC(=O)c1sccc1NC(=O)/C=C\c1ccc(Cl)cc1Cl	.	.	.	.	8	5
Cc1c(Cl)c([N+](=O)[O-])nn1Cc1ccc(C(=O)NN)o1	i	-16	0	i	0	-6
O=C(CCCCCNC(=O)N1CCn2c1nc1ccccc12)NCc1ccc(Cl)cc1	i	51*	32	i	0	18
O=C(COC(=O)c1ccccc1C(=O)c1ccc(Cl)c([N+](=O)[O-])c1)NC1CCCCCC1	i	0	-3	i	-6	16
Cc1ccc(-c2cc(C(F)F)nc(S(C)(=O)=O)n2)cc1	i	305*	250	i	0	16
COc1cccc(C2=NOC(C(=O)Nc3ccc(C(C)=O)cc3)C2)c1 (configuration not stated)	i	.	.	i	-9	3
COc1ccccc1CNC(=O)C(C)n1cccc1C(=O)c1ccccc1 (configuration not stated)	i	16	-1	i	-33	64*
CCOC(=O)c1cc(NC(=O)COc2ccc([N+](=O)[O-])cc2)cc(C(=O)OCC)c1	i	53*	18	i	2	0
Clc1cccc(/C=N\Nc2nccs2)c1	i	143*	103	i	.	22
Cc1cc(NC(=O)CCSc2ccc(Cl)cc2)no1	i	9	16	i	0	62*
CCn1c(Cn2nnc(-c3ccccc3)n2)nnc1SCC(=O)Nc1ccc(C(C)=O)cc1	i	13	21	i	.	46
CC(=O)Nc1cc(O)cc(O)c1	i	2	-3	i	1	20
CC12CCC(C(=O)N3CCN(c4ccccc4)CC3)(CC1=O)C2(C)C (configuration not stated)	i	18	-1	i	21	-7
Cc1cc(C)c(N(C(=O)c2csnn2)C(C(=O)NC2CCCC2)c2ccncc2)c(C)c1 (configuration not stated)	i	-82	-76*	i	-7	51
CCOc1ccc(-n2cc(-c3ccc(OC)c(OC)c3)[nH]c2=S)cc1	i	55*	58	i	-4	12
SMILES	CHT allo act	HSF-1 act	HSF1 inhib	CHT inh	Hep lipid drop	PHOSPHO1 block
COc1ccc(OC)c(CNC(=O)CCc2cn(C)c3ccccc23)c1	i	-12	3	i	-80	28
CC(=O)N1CCc2c(sc(NC(=O)CS(=O)(=O)c3ccc(F)cc3)c2C#N)C1	i	-21	-1	i	.	.
Cc1ccc(C2CC2C(=O)NNC(=S)Nc2cccc(C)c2)cc1 (configuration not stated)	i	-19	0	i	-3	-8
CS(=O)(=O)c1sc(C#N)c2c1C(=O)CC(c1ccccc1)C2 (configuration not stated)	i	89*	72	-7.1*	-1	55
Cc1cc(C(=O)CSc2nnc3c(Cl)cc(Cl)cn23)c(C)n1C	i	6	-5	i	.	-72
COC(=O)c1sccc1NC(=O)/C=C/c1ccc(Cl)cc1	i	76*	29	i	2	-1
Nc1cc(F)ccc1N1CCCCCC1	i	11	-1	i	-9	16
Brc1ccc2c(c1)C(c1cccnc1)=NNC(c1cccs1)=N2	i	64*	26	i	-3	-7
NC(=S)NNC(=O)c1ccccc1	i	8	-8	i	.	-12
COc1ccc(C[C@H]2CN3C(=NC[C@@H]3Cc3ccccc3)N2CCNC(=O)c2ccc(C)c(Br)c2)cc1	i	26	6	i	-24	18
CN(C)c1ccc(/C=C/C(=O)c2cccnc2)cc1	i	-7	4	i	5	60*
O=C(Cc1ccsc1)Nc1ccc(S(=O)(=O)C(F)F)cc1	i	-71	-64*	i	6	0
Cn1c(SCC(=O)NCc2cccs2)nnc1-c1ccncc1	i	11	-6	i	.	69*
COc1cc2cc(C(=O)Nc3ccc4c(c3)OCCO4)[nH]c2cc1OC	i	-74	-72*	i	3	7
CC1SC(c2ccc(Cl)cc2)NC1=O (configuration not stated)	i	68*	24	i	-13	-14
O=C(Nc1ncccn1)c1ccc([N+](=O)[O-])cc1Cl	i	1	-2	i	.	19
CCOC(=O)c1cc(S(=O)(=O)NCc2ccc3c(c2)OCO3)cn1C	i	-3	-1	i	-3	62*
O=C(O)c1[nH]c2ccccc2c1CC(=O)N1CCN(c2ccccc2)CC1	i	22	6	i	10	4
COc1ccccc1N(CC(O)CN1CCC(C)CC1)S(=O)(=O)c1ccccc1 (configuration not stated)	i	57*	11	i	-14	-24
CCOCCCNC(=O)Cn1cc2c(n1)CCCC2	i	-7	-6	i	3	5
CCOC(=O)/C(C#N)=C1\SS/C(=C(/C#N)C(=O)OCC)S1	i	17	-3	-5.5*	14	20
